{"data": "Assay results collected from several papers", "target": "Phosphatidylinositol 3-kinase catalytic subunit type 3 (PIK3C3, Homo sapiens, UniProt Q8NEB9)", "note": "Each line is one published result; the experiments were not run side by side."}
{"SMILES": "c1ccc(N2CCN(Cc3nc4ccccc4[nH]3)CC2)nc1", "test": "cell-free assay, competition with immobilised ligand", "conditions": "1 µM", "remaining binding [%]": 100}
{"SMILES": "c1cnn2ncc(-c3ccnc(N4CCC45COC5)n3)c2c1", "test": "binding", "conditions": "1 µM", "remaining binding [%]": 48}
{"SMILES": "O=C(N[C@H]1CCCCC/C=C\\C2C[C@@]2(C(=O)O)NC(=O)[C@@H]2C[C@@H](Oc3ccncc3)CN2C1=O)OC1CCCC1 (some centres unmarked)", "test": "cell-free assay, competition with immobilised ligand", "conditions": "1 µM", "remaining binding [%]": 100}
{"SMILES": "C[C@@H]1CCN(c2nccc(-c3cnn4ncccc34)n2)C1", "test": "binding", "conditions": "1 µM", "remaining binding [%]": 70}
{"SMILES": "O=C(c1ccc(Nc2nccc(-c3cc4ccccc4s3)n2)cc1)N1CCC(N2CCCC2)CC1", "test": "binding, competition with immobilised ligand", "conditions": "1 µM", "remaining binding [%]": 4.9}
{"SMILES": "O=C(NC[C@@H]1[C@H]2CN(C(=O)OCc3cc(C(F)(F)F)cc(C(F)(F)F)c3)C[C@@H]12)c1ccc2[nH]nnc2c1", "test": "cell-free assay, competition with immobilised ligand", "conditions": "1 µM", "remaining binding [%]": 72}
{"SMILES": "CN(C)c1nccc(-c2cnn3ncccc23)n1", "test": "binding", "conditions": "1 µM", "remaining binding [%]": 100}
{"SMILES": "O=C(NCCCN1CCOCC1)c1ccc(Nc2ncc(Cl)c(-c3ccc(Cl)s3)n2)cc1", "test": "binding, competition with immobilised ligand", "conditions": "1 µM", "remaining binding [%]": 33}
{"SMILES": "Cc1cc(-n2nc(Cc3cc(F)cc(C(F)(F)F)c3)nc2C)ccc1C(N)=O", "test": "cell-free assay, competition with immobilised ligand", "conditions": "1 µM", "remaining binding [%]": 100}
{"SMILES": "COc1cnc(Nc2cccc(S(N)(=O)=O)c2)nc1N1CCN(c2ccccc2)C(=O)C1", "test": "binding, competition with immobilised ligand", "conditions": "1 µM", "remaining binding [%]": 64}
{"SMILES": "Cc1cnc(Nc2ccc(C(=O)N3CCC(N4CCCC4)CC3)cc2)nc1-c1cc2ccccc2s1", "test": "binding, competition with immobilised ligand", "conditions": "1 µM", "remaining binding [%]": 14}
{"SMILES": "c1cncc(-c2cccc(Nc3nccc(NC4CCCCC4)n3)c2)c1", "test": "binding, competition with immobilised ligand", "conditions": "10 µM", "remaining binding [%]": 21}
{"SMILES": "FC(F)(F)Oc1cccc(-c2cnc3ccc(-c4ccncc4)nn23)c1", "test": "cell-free assay, competition with immobilised ligand", "conditions": "5 µM", "remaining binding [%]": 34}
{"SMILES": "N[C@@H]1CCN(c2nccc(-c3cnn4ncccc34)n2)C1", "test": "binding", "conditions": "1 µM", "remaining binding [%]": 83}
{"SMILES": "Nc1c(C(=O)NCc2ccc(C(=O)NCCCC3CCCCC3)cc2)cnn1-c1ccccc1", "test": "cell-free assay, competition with immobilised ligand", "conditions": "0.1 µM", "remaining binding [%]": 99}
{"SMILES": "CN(CCCC(F)(F)F)c1nccc(-c2cnn3ncccc23)n1", "test": "binding", "conditions": "1 µM", "remaining binding [%]": 100}
{"SMILES": "CO[C@@H](C)c1c(Nc2ccc([C@H](N(C)C(=O)C3CCS(=O)(=O)CC3)C(F)(F)F)cc2)cnc2cc(Cl)nn12", "test": "cell-free assay, competition with immobilised ligand", "conditions": "1 µM", "remaining binding [%]": 100}
{"SMILES": "CC1CCCN1c1nccc(-c2cnn3ncccc23)n1 (centres unmarked)", "test": "binding", "conditions": "1 µM", "remaining binding [%]": 100}
{"SMILES": "O=C(Nc1c[nH]nc1C(=O)NC1CCNCC1)c1cc(F)cc(F)c1", "test": "binding, competition with immobilised ligand", "conditions": "1 µM", "remaining binding [%]": 90}
{"SMILES": "COc1ncc2cc3ccccc3nc2c1C#N", "test": "cell-free assay, competition with immobilised ligand", "conditions": "5 µM", "remaining binding [%]": 92}
